Hits are enriched below; roughly 3.7% of the tested compounds scored in any of these assays.
KCNQ1 inh = blocks the human KCNQ1 potassium channel; B-score at 10 µM; 310,000 tested, 1.3% active; CHO-K1 KCNQ1, FluxOR thallium flux fluorescence; hits give high values; P51787;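 active means compounds whose thallium flux B-score, printed positive for inhibition, exceeds three library SD while starting fluorescence stays within three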;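 further: channel opened by potassium depolarization with thallium stimulus after 20 min compound exposure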
KCNK3 inh = human KCNK3 channel inhibition, primary screen. O14649. CHO-KCNK3 thallium flux, FluxOR fluorescence; hits give low values. B-score at 10 µM. 340,000 tested, 0.84% active. AID 602410;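 active means B-score under library mean minus 4 SD, starting fluorescence ratio at most library mean plus 5 SD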;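 further: more negative B-score means stronger inhibition of thallium flux through KCNK3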
KCNK9 inh = human KCNK9 channel inhibition; AID 488922; HEK293 KCNK9, FluxOR thallium flux fluorescence; hits give low values; 310,000 tested, 1.2% active; B-score at 10 µM; Q9NPC2;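 active means ratio B-score over 3 SD below the library mean, with starting fluorescence within 5 SD of its mean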;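 further: negative B-score means less thallium flux so channel inhibition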
hERG protect = hERG (human) protection from proarrhythmic block; CHO-hERG, FluxOR thallium flux, dofetilide IC70 present; AID 1511; 310,000 tested, 0.51% active; activation (rescue from dofetilide block), less the hit threshold, % at 10 µM; Q12809;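 active means activation above the mean of controls blocked by dofetilide plus 5 SD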;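 further: thallium influx through hERG after potassium depolarization seen as dye fluorescence rise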
Target sequence (Q12809 whole entry, looked up): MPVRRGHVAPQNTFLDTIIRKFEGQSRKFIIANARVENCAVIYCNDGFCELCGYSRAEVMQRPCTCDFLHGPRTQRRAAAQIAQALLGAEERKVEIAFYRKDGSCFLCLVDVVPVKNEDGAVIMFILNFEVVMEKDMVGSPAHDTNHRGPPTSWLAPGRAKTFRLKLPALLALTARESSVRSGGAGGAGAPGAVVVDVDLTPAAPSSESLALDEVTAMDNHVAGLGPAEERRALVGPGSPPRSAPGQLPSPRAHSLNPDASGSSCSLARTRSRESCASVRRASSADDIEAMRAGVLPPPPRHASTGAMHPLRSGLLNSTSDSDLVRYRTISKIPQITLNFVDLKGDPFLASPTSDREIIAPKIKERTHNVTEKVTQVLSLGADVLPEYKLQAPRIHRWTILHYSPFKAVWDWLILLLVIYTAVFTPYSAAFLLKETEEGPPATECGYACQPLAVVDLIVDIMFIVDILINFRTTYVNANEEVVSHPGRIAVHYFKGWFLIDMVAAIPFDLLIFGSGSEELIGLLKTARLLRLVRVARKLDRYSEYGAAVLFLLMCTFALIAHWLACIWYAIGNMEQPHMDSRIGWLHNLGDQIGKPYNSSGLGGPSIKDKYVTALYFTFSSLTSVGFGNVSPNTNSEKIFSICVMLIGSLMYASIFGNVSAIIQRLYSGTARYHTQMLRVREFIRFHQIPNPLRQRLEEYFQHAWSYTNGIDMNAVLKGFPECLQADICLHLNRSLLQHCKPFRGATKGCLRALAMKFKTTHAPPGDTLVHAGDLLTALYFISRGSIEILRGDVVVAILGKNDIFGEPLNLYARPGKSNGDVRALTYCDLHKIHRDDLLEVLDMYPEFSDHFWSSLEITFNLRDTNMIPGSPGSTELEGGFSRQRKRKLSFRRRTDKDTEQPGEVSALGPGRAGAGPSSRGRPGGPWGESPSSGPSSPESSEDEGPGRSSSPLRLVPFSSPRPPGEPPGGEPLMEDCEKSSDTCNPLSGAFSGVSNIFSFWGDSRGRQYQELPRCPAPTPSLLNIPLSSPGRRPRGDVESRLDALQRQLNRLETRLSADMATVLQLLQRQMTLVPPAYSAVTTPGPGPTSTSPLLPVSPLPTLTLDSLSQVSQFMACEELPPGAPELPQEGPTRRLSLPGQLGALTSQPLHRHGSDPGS
Kir21 inh = Kir2.1 (mouse) channel inhibition. 310,000 tested, 0.85% active. AID 1672. B-score at 10 µM. P35561. HEK293-Kir2.1, FluxOR thallium flux fluorescence; hits give low values;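 active means fluorescence ratio B-score at or below minus 3 SD of library scores, with starting-brightness B-score within 2 SD, cut at about -4.2 in these data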;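 further: channel flux triggered by added potassium and thallium sulfate stimulus; B-score of peak minus minimum fluorescence over baseline after thallium stimulus; more negative B-score means stronger Kir2.1 block with less thallium influx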
KCNQ1 act = human KCNQ1 channel potentiation or activation | P51787 | CHO-K1 KCNQ1, thallium flux FluxOR fluorescence; hits give high values | B-score at 10 µM | 310,000 tested, 0.35% active | AID 2648;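 active means fluorescence ratio B-score, a plate-corrected score, at least three library SD, with initial intensity B-score within 5 SD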
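Test system: CHO-K1 cells stably expressing KCNQ1 / Medium: assay buffer / Also added: depolarizing K+/Tl+ stimulus, K2SO4 and Tl2SO4 each 12.5 mM in 5x stock / Incubation: 90 min dye loading and 20 min compound exposure, both at room temperature / Signal: thallium influx via FluxOR fluorescence, kinetic imaging / Evaluation: B score of baseline-normalized fluorescence ratio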
Large screens that a line does not name were inactive; ! = not confirmed by another sample.

CCOc1ccc(-c2c(=O)n(O)c3ccccc3[n+]2[O-])cc1	hERG protect 18, KCNQ1 act 12
CC(C)(C)c1ccc(C(=O)N2CCN(c3ccc(N4CCOCC4)nn3)CC2)cc1	none
COc1cc(-c2nc3ccc(N4CCN(C)CC4)cc3[nH]2)cc(OC)c1OC	hERG protect 5.5
Cc1cccc(CN2CCc3c([nH]c4ccccc34)C2)c1	Kir21 inh -5.9
COc1ccc(/C=C2\SC(N3CCCCC3)=NC2=O)cc1OC	none
CCC(=O)OCc1c(C(F)(F)F)nn(C)c1Sc1ccc(Cl)cc1	Kir21 inh -4.9
CCCc1nc(SCC(=O)Nc2nnc(CC)s2)c2c(=O)n(C)c(=O)n(C)c2n1	none
Cc1c(N=Cc2cc(Br)cc(Br)c2O)cccc1C(=O)O	KCNQ1 act 10
CC(C)C(NC(=O)CSCc1ccc([N+](=O)[O-])cc1)C(C)C	Kir21 inh -4.5
O=S(=O)(CCNCc1ccccc1)NC1CCCCC1	none (no result: KCNQ1 inh, KCNK9 inh, hERG protect, Kir21 inh, KCNQ1 act)
Cc1sc2ncnc(SCc3ccc(C(=O)O)cc3)c2c1C	none
CN(C)CCCN(C(=O)c1ccc2c(c1)OCCO2)c1nc2cc3c(cc2s1)OCO3	none
O=C(Nc1ccccc1OC(F)F)c1cccc(S(=O)(=O)N2CCCC2)c1	none
CSc1ccc(S(=O)(=O)N2CCC(C(=O)Nc3ccccc3C(F)(F)F)CC2)cc1	none
CCSc1nnc(NC(=O)c2c(-c3ccccc3Cl)noc2C)s1	none
COc1ccccc1C(=O)Nc1ccon1	none
Cc1ccc2c(c1)N(CC(=O)NC1CCCC1)C(=O)c1cccnc1O2	none
COc1ccc(NC(=O)c2sc(SCc3ccccc3)nc2N)cc1	none
O=C(Cc1c[nH]c2ccccc12)NCc1ccc(Cl)cc1Cl	Kir21 inh -4.25
CN1CCC(=O)N(CCSc2ccc(Br)cc2)CC1	none
O=C(NCCC(c1ccccc1)c1ccco1)c1cccs1 (stereo unspecified)	none
CCc1nnc(NC(=O)C(NC(=O)c2ccccc2Cl)C(C)C)s1 (stereo unspecified)	none
CC1COc2ccccc2N1S(=O)(=O)c1ccc(Cl)cc1 (stereo unspecified)	Kir21 inh -4.41
CC(NC(=O)Cn1cc2c(n1)CCCCC2)c1ccccc1 (stereo unspecified)	none
O=C(NCC1CCN(C(=O)c2c(F)c(F)c(F)c(F)c2F)CC1)c1c(F)c(F)c(F)c(F)c1F	none
O=C(N[C@H]1CCC(=O)N(CCSc2ccc(Br)cc2)CC1)OCc1ccccc1	none (no result: KCNQ1 inh, KCNK9 inh, hERG protect, Kir21 inh, KCNQ1 act)
CCCCNC(=O)Nc1ccccc1CC	none
CCN(CC)C(=O)CSc1nc(C)cc(C)c1C#N	none
CC(C)NCC(O)COc1cccc2[nH]ccc12 (stereo unspecified)	none (no result: KCNQ1 inh, KCNK9 inh, hERG protect, Kir21 inh, KCNQ1 act)
CN(C)C(=O)C(CCN1CCC(O)(c2ccc(Cl)cc2)CC1)(c1ccccc1)c1ccccc1	Kir21 inh -4.9
CSc1ccc(CN(C)Cc2cc(=O)oc3c(C)c(C)ccc23)cc1	KCNQ1 inh 7
O=C(N/N=C/c1ccccc1)c1ccc(OCc2ccccc2)cc1	none
CC(C)N(Cc1ccccc1)C(=S)NCc1ccccc1	Kir21 inh -4.2
CSc1ccccc1NC(=O)CSCc1ccccc1Br	Kir21 inh -5.3
CC(OC(=O)/C(C#N)=C/c1ccc(N(C)C)cc1)C(=O)NCc1ccco1 (stereo unspecified)	KCNQ1 inh 7
O=C(COc1c(Cl)cc(Cl)cc1Cl)c1ccc(Cl)cc1	none
COC(=O)c1ccc(CSc2ncnc3sc(C)c(C)c23)o1	hERG protect 8.8, KCNQ1 act 8
CCN(CC)c1ncnc2c1cnn2Cc1ccc(C)cc1	none
N#CCCN1CCN(C(=S)c2ccc(-c3cc(Cl)ccc3Cl)o2)CC1	KCNK9 inh -7.8
O=C(NCC1COc2ccccc2O1)C1C2C=CC3(CN(Cc4ccccc4Cl)C(=O)C13)O2 (stereo unspecified)	none
O=S(=O)(c1cnc(Cl)c(Cl)c1)N1CCCc2ccccc21	Kir21 inh -4.6
COc1cc(OC)cc(C(=O)NC(=S)NCCc2ccccc2)c1	none
CCOC(=O)c1cnc2c(C)cccc2c1NCCc1ccc(OC)c(OC)c1	Kir21 inh -7.6
COCCn1c(SCC(=O)Nc2cccnc2Cl)nc2ccccc21	none (no result: KCNQ1 inh, KCNK9 inh, hERG protect, Kir21 inh, KCNQ1 act)
CCOC(=O)N1CCN(C(=O)CSC2=NS(=O)(=O)c3ccccc3N2)CC1	none
CC(C)(C)NC(=O)CN(Cc1cccs1)C(=O)C1COc2ccccc2O1 (stereo unspecified)	KCNQ1 inh 6
Cc1ccc(CNC(=O)COc2ccc(S(=O)(=O)N3CCCC3)cc2)cc1	none
CC1(C)CC(N2CCN(CCO)CC2)=CC(=S)N1	KCNQ1 act 10
Cc1ccc(C(=O)NCCc2c[nH]c3ccccc23)s1	none
Cc1ccc(C[n+]2cccc(-c3ccccc3)c2)c(C)c1	Kir21 inh -4.28
CCOC(=O)C1(Cc2cccc(Cl)c2)CCCN(C(=O)CCN2CCCC2=O)C1 (stereo unspecified)	none
COc1ccc(OC)c(C2=C/C(=C/c3ccccn3)C(=O)O2)c1	KCNK9 inh -7.6
CCOc1ccc(-n2cc(C(=O)Nc3cccc(C)n3)c3cc(OC)c(OC)cc3c2=O)cc1	KCNQ1 act 13
Cc1ccc(NC(=O)c2cc3cc(OC(F)(F)F)ccc3[nH]2)cc1	KCNQ1 inh 6 (no result: KCNK3 inh)
O=C(NCc1ccccc1)C(=O)Nc1nc(C23CC4CC(CC(C4)C2)C3)cs1	hERG protect 17.5, KCNQ1 act 10
COc1ccc(N=C2SCC(c3ccc([N+](=O)[O-])cc3)=NN2CCO)cc1	none
COc1ccc(CSC(=N)N)cc1[N+](=O)[O-]	none
O=C(CSc1nc2ccccc2c(=O)n1-c1ccc(F)cc1F)Nc1ccc2c(c1)CCC2	KCNK9 inh -7.58
COc1cccc(NC(=O)CNS(=O)(=O)c2ccc(Cl)cc2)c1	Kir21 inh -4.2
Cc1noc(C)c1CSCC(=O)Nc1ccccc1N1CCCCC1	Kir21 inh -9.9
OC(CNCCc1ccc(C(F)(F)F)cc1)COc1cccc2ccccc12 (stereo unspecified)	hERG protect 5.3, Kir21 inh -8
CC1CCC(C(C)C)C(OC(=O)Cn2nnc3c(cnn3-c3ccccc3)c2=O)C1 (stereo unspecified)	none

From PubChem BioAssay
